The list is not random: actives were taken first. Their share in the collection is about 3.7%.
procasp3 activ – activates human procaspase-3; actives 0.11% (n = 330,000); P42574; recombinant procaspase-3 D3A, Ac-DEVD-pNA absorbance 405 nm; activation, % at 8.5 µM;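 active = activation above the mean of all tested compounds plus 3 SD, cut at about 21% in these data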
Target sequence (P42574 whole entry D9A/D28A/D175A): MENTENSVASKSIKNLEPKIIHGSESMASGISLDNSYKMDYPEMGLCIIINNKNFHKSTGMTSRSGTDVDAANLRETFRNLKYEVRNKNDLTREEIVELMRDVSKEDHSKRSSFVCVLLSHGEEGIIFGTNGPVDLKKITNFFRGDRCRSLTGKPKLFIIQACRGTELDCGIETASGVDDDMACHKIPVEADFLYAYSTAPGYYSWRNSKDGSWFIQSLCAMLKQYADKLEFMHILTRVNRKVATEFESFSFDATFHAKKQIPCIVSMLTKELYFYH
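Assay system: Autoprocessing-dead procaspase-3 D3A mutant enzyme; also added: Ac-DEVD-pNA; doses: one concentration, 8.5 µM nominal, 0.8% DMSO; times: 1 h compound preincubation, 2 h substrate hydrolysis at 25 °C; technique: 405 nm absorbance of p-nitroaniline, reads at 0 and 120 min; measure: % activation between DMSO and enzyme-spiked controls; repeats: single replicate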
MPTP block – inhibitors of mitochondrial permeability transition pore; inhibition, % at 10 µM; isolated mouse mitochondria, Ca2+ swelling absorbance, 30 min; actives 1.4% (n = 360,000);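 active = inhibition of 50% or more, scaled per plate between neutral and stimulator controls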
aDG glyco up – increases alpha dystroglycan glycosylation. AID 624168. activation, % at 10 µM. actives 0.22% (n = 360,000). Pro5-aDG cells, alpha-DG glycosylation AlphaScreen (IIH6); 0% Pro5, 100% B10-LARGE cell signal;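 active = activation of at least 8% versus controls, or a plate z-score of at least 8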;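 also: Pro5 are CHO cells carrying HIG-tagged alpha-DG that lacks glycosylation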
procasp7 counter – counter-screen for procaspase-3 activators: activators of human procaspase-7; recombinant procaspase-7, Ac-DEVD-pNA absorbance 405 nm; D23A/D198A/D206A triple mutant, cannot self-cleave; scale: DMSO 0, 5 µM enzyme 100; P55210; AID 463210; activation, % at 8.5 µM; actives 0.093% (n = 330,000);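 active = percent activation above the screen-wide mean plus 3 SD, cut at about 25% in these data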
Target sequence (P55210 whole entry D23A/D198A/D206A): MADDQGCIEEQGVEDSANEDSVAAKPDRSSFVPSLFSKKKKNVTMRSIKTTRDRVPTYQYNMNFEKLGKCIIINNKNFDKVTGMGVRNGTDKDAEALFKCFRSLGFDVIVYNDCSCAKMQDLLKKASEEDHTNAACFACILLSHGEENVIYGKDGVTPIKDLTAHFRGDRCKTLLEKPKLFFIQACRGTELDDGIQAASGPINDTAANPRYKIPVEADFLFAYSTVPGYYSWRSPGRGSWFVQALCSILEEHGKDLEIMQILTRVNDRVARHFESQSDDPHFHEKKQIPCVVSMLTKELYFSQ
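Replicates: singlicate. Assay system: Procaspase-7 triple mutant (PC-7 D3A). Signal: 405 nm absorbance of p-nitroaniline. Times: 1 h preincubation, 2 h reaction. Buffer or medium: Zinc-free HEPES pH 7.4 with 300 mM NaCl, 0.01% Triton X-100. Also added: DEVD-pNA substrate. Benchmarks: DMSO wells as 0%, DMSO with 5 µM added PC-7 as 100%.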
GRIN3A LBD mod – modulators (binders) of human NR3A ligand-binding domain; NR3A LBD differential scanning fluorimetry, Tm shift; 0% = protein alone, 100% = glycine-bound protein; Tm shift relative to glycine control, % at 25 µM; actives 2.5% (n = 340,000); AID 1259313;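 active = melting temperature shift of at least 10% of the positive control shift, at one fixed dose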
Rh123 counter – mitochondrial membrane potential, counter-screen | inhibition, % at 10 µM | actives 78% (n = 5,000) | shares compounds with MPTP block | AID 624504 | isolated mitochondria, Rhodamine 123 fluorescence; in the data active = inhibition above about 22%
MPTP swell DR – MPTP inhibition, dose response swelling confirmation. shares compounds with MPTP block. isolated mitochondria swelling, absorbance. IC50, µM. actives 58% (n = 780); in the data active = IC50 below about 20 µM
MPTP counter DR – counter-screen for mitochondrial permeability transition pore inhibitors, dose response | actives 49% (n = 780) | IC50, µM | AID 651564 | shares compounds with MPTP block | isolated mitochondria counterscreen, fluorescence read-out; in the data active = IC50 below about 80 µM
Large screens that a line does not name were inactive (follow-up assays come after a bar, where shown); ! = a repeat was not active.

O=C(Nc1nc(-c2ccc(Cl)s2)cs1)c1ccncc1	MPTP block 62 | Rh123 counter 63
OCCN1CCN(C(=S)Nc2cccc(C(F)(F)F)c2)CC1	MPTP block 94.4! | Rh123 counter 82.1
CC1Oc2ccc(C#N)cc2N(Cc2cccc(F)c2)C1=O (configuration not stated)	none (no result: procasp3 activ, procasp7 counter, GRIN3A LBD mod)
CC1(C)CC(=O)C2=C(C1)N=C1c3ccccc3C(=O)C1C2c1ccc(Cl)cc1 (configuration not stated)	MPTP block 98 | Rh123 counter inactive
O=C1CC(c2ccccc2)=NN1c1nc(-c2ccccc2)cs1	MPTP block 67.2 | Rh123 counter 41.9
CNC(=S)Nc1ccc(C23CC4CC(CC(C4)C2)C3)cc1	MPTP block 52.3 | Rh123 counter 65.6
COc1ccc(S(=O)(=O)N2CCOC2CNC(=O)C(=O)NCc2ccccn2)cc1C (configuration not stated)	none
Cc1ccc(Oc2ccc(NC(=O)Cn3ccsc3=N)cc2)cc1	MPTP block 89 | Rh123 counter inactive | MPTP swell DR 6.3 | MPTP counter DR inactive
CCCCn1c(N)c(-c2nc3ccccc3s2)c2c([N+](=O)[O-])nn(CC)c(=O)c21	MPTP block 92 | Rh123 counter inactive | MPTP swell DR 20 | MPTP counter DR 18
CCOC(=O)[C@@H]1[C@H]2COc3cc(OC)ccc3[C@H]2N2C(=O)N(c3ccc(C(F)(F)F)cc3)C(=O)[C@]12C	MPTP block 83.7 | Rh123 counter 89.7
CCOc1ccc(NC(=S)NNC(=S)Nc2cccc(C(F)(F)F)c2)cc1	MPTP block 80, GRIN3A LBD mod 20 | Rh123 counter 57
Cc1ccc(OCCNC(=O)c2cncc(Br)c2)cc1C	none
CSc1cccc(CN2CCC(CO)(Cc3cccc(C(F)(F)F)c3)CC2)c1	MPTP block 72.2 | Rh123 counter inactive | MPTP swell DR 5.25 | MPTP counter DR 40.5
Cc1cc(C)c(NC(=O)CN2CCN(c3ccccn3)CC2)c(C)c1	none
O=C(CSc1ccc(Cl)cc1)OCC(=O)N1CCN(c2ccccc2)CC1	none (no result: procasp3 activ, procasp7 counter)
O=C(CN1CCN(Cc2ccccc2Cl)CC1)N=Nc1c(O)[nH]c2ccccc12	none
CCOC(=O)c1ccc(NC(=S)NCCc2ccc(OC)c(OC)c2)cc1	none
Cn1cccc1-c1cc(C(=O)N/N=C/c2ccc(F)cc2)[nH]n1	none
CC(CCCC(C)(C)O)NC(=O)c1cc(COc2ccc3ncccc3c2)on1 (configuration not stated)	MPTP block 92 | Rh123 counter 79
Cc1onc(C(=O)Nc2cccc(C(F)(F)F)c2)c1[N+](=O)[O-]	none
O=C(Nc1ccc(F)cc1)Nc1csc2ccccc12	MPTP block 75, GRIN3A LBD mod 34 | Rh123 counter 91
CC(=O)Nc1sc(N/N=C\c2ccc(O)cc2)nc1-c1cccs1	none
CNC(=S)N/N=C/C1=CCC2CC1C2(C)C (configuration not stated)	none
Nc1cc2c(cc1Br)-c1c(C(=O)O)cccc1C2O (configuration not stated)	none (no result: procasp3 activ, procasp7 counter)
O=C(CSc1nc(-c2ccccc2)nn1C(=O)c1ccccc1)Nc1cccc([N+](=O)[O-])c1	MPTP block 50, GRIN3A LBD mod 13 | Rh123 counter 47
O=C1N/C(=C\c2ccc(O)cc2)C(=O)c2ccccc21	MPTP block 73 | Rh123 counter inactive
COc1ccc(NC(=S)NNC(=S)Nc2cccc(C(F)(F)F)c2)cc1	MPTP block 69, GRIN3A LBD mod 34 | Rh123 counter 72
CSCCC(C(=O)NC1CCCC1)n1c(-c2ccncc2)nc2ccccc21 (configuration not stated)	none (no result: procasp3 activ, procasp7 counter, GRIN3A LBD mod)
CN1CCCN(C(=O)CNC(=O)c2ccc(Cl)cc2Cl)CC1	none
COc1ccc(NC(=O)Nc2ccc3c(c2)N(C)C(=O)CS3)cc1Cl	MPTP block 93, GRIN3A LBD mod 27 | Rh123 counter 68
CNC(=O)Nc1cccc(C(F)(F)F)c1	none
CC(C)C(CCN1C(=O)CCC1=O)C1CCOC(C)(C)C1 (configuration not stated)	none
CCN(CC)S(=O)(=O)c1ccc(N2CC(C(=O)Nc3cccc(C(=O)NC4CC4)c3)CC2=O)cc1 (configuration not stated)	none (no result: procasp3 activ, procasp7 counter)
Cc1ccc2sc(N(CCCN(C)C)C(=O)c3ccc(S(=O)(=O)N4CCCCCC4)cc3)nc2c1C	MPTP block 58 | Rh123 counter inactive | MPTP swell DR inactive | MPTP counter DR 64
Fc1ccc(-c2ccc3c(c2)C2CC3CCN2Cc2ccc3c(c2)OCO3)cc1 (configuration not stated)	none (no result: procasp3 activ, procasp7 counter)
O=C(Nc1ncc(S(=O)(=O)c2ccc([N+](=O)[O-])cc2)s1)c1ccc2ccccc2c1	MPTP block 94, GRIN3A LBD mod 22 | Rh123 counter 31
COC(=O)c1ccc(CN2C(=O)NC(Cc3c[nH]c4ccccc34)C2=O)cc1 (configuration not stated)	MPTP block 82 | Rh123 counter inactive | MPTP swell DR inactive | MPTP counter DR 25
Cc1ccc2c(c1)c1c(n2CC(O)CNC(C)(C)C)CCCC1 (configuration not stated)	MPTP block 70 (no result: procasp3 activ, procasp7 counter) | Rh123 counter inactive | MPTP swell DR 13 | MPTP counter DR inactive
N#Cc1c(N)[nH]c(=S)c(C#N)c1-c1ccccc1	none
CC[C@]12C(=O)N(C)C[C@H]([C@@H]3C(=O)N(C)C(=O)[C@@H]31)N2C(=O)c1ccccc1	none (no result: procasp3 activ, procasp7 counter)
CC(=O)c1ccc(NC(=S)NC(C)c2ccc(Cl)cc2Cl)cc1 (configuration not stated)	MPTP block 95.3, GRIN3A LBD mod 22.2 | Rh123 counter 68.8
O=C(Nc1ccncc1)c1ccc(Cl)c(S(=O)(=O)N2CCc3ccccc32)c1	MPTP block 58 (no result: GRIN3A LBD mod) | Rh123 counter 91
CC(C)Cc1ccc(C(C)C(=O)Nc2ccccc2O)cc1 (configuration not stated)	MPTP block 90 | Rh123 counter 95
CCCCNC(=O)C1(C)CCN1Cc1cc(C)ccc1C (configuration not stated)	none (no result: procasp3 activ, procasp7 counter, GRIN3A LBD mod)
COc1ccccc1NC(=O)C(=N\O)/C(C)=N/O	none
Cc1ccc(Nc2n[nH]c(C)c2[N+](=O)[O-])cc1C	none
O=C(Nc1ncnc2c1ncn2[C@@H]1O[C@H](/C=C/C(=O)N2CCN(c3ccc(F)cc3)CC2)[C@@H](O)[C@H]1O)c1ccccc1	none (no result: procasp3 activ, procasp7 counter, GRIN3A LBD mod)
C=CCC[C@@H](Cc1ccc(F)cc1)C(=O)OC[C@H](Cc1c[nH]c2ccccc12)NC(=O)[C@@H](CC=C)CC(=O)N[C@@H](CO)Cc1ccccc1	none
CC(=O)NCc1ccc(C(=O)CN2C(=O)NC3(CCCCC3C)C2=O)s1 (configuration not stated)	none (no result: procasp3 activ, procasp7 counter)
Fc1cc(F)c(C2SCCN2C(=S)Nc2cccc(C(F)(F)F)c2)c(F)c1 (configuration not stated)	MPTP block 74.0, GRIN3A LBD mod 15.9 | Rh123 counter 92.9
COc1ccccc1C1CCN(c2cc(O)ccc2[N+](=O)[O-])CC1	MPTP block 86, GRIN3A LBD mod 13 | Rh123 counter 78
C(=C\c1ccccc1)/CN1CCN(c2ncnc3c2oc2ccccc23)CC1	MPTP block 95 | Rh123 counter 94

Bioassay records deposited in PubChem BioAssay by several laboratories.
